Assay: Distribution coefficient, log D between 1-octonol and aqueous phosphate buffer at pH 7.4
Format: physicochemical
Conditions: 1-octanol/aqueous phosphate buffer
In short: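 logD measured as distribution between 1-octanol and aqueous phosphate buffer, pH 7.4.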

logD | Compound
3.4 | C[C@@H]1CN(c2nc(C(F)(F)F)no2)CCN1c1ncc(OCc2ccc(N=S(C)(C)=O)cc2F)cn1
2.9 | C[C@@H]1CN(C(=O)OC2(C(F)(F)F)COC2)CCN1c1ncc(OCc2ccc(CS(C)(=O)=O)cc2F)cn1
3.7 | C[C@@H]1CN(C(=O)OC2(C(F)(F)F)COC2)CCN1c1ncc(OCc2ccc(OS(C)(=O)=O)cc2F)cn1
3 | C[C@@H]1CN(C(=O)OC2(C(F)(F)F)COC2)CCN1c1ncc(OCc2ccc(S(C)(=O)=O)cc2F)cn1
3.1 | CC(C)c1noc(N2CCN(c3ncc(OCc4ccc(CS(C)(=O)=O)cc4F)cn3)[C@H](C)C2)n1
3.4 | CC(C)c1noc(N2CCN(c3ncc(OCc4ccc(S(C)(=O)=O)cc4F)cn3)[C@H](C)C2)n1

From ChEMBL document CHEMBL3351317 (J Med Chem, 2014)
